This note sets out measurements from ChEMBL document CHEMBL3259699, “Digitoxin analogues with improved anticytomegalovirus activity” (ACS Med Chem Lett, 2014).

Activity calls are given as the source filed them. No cut-off for these calls is given here.

Data set [1] concerns Human betaherpesvirus 5. Description: Antiviral activity against Human cytomegalovirus Towne infected in HFF assessed as inhibition of viral replication by measuring pp28 expression at 72 hrs post-infection by luciferase assay. As to conditions: Human betaherpesvirus 5, Towne. Format: functional, organism-based. The procedure, abridged: (§1)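 HFFs infected with pp28-luciferase reporter HCMV at MOI 1 pfu/cell and treated across a concentration range. Luciferase activity read in cell lysates at 72 hpi. Triplicates in three independent experiments, mean ± SD. EC50 taken from dose-response curves.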

Data set [2] is described as follows: Selectivity index, ratio of CC50 for HFF to EC50 for Human cytomegalovirus Towne infected in human foreskin fibroblasts. Summed up:
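SI calculated as CC50/EC50. CC50 from MTT assay in uninfected HFFs. EC50 from pp28-luciferase HCMV Towne inhibition in infected HFFs.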

A short description of data set [3]: Cytotoxicity against HFF assessed as inhibition of cell viability after 3 days by trypan blue exclusion assay. Conditions: human, HFF cells. Format: cell-based.
A short description of data set [4]: Cytotoxicity against HFF assessed as inhibition of cell viability after 3 days by MTT assay. Format: cell-based. Conditions: human, HFF cells. Summed up:
(§2)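 Uninfected HFFs exposed to a concentration range at 37 °C for 3 days. MTT (5 mg/mL stock in PBS) added for 3 h at 37 °C. Formazan dissolved in DMSO and absorbance read. Triplicates in three independent experiments, mean ± SD. CC50 from dose-response curves.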
A general note: Formazan colour is commonly taken as a measure of viable cells.

Data set [5] can be described thus: Cytotoxicity against HFF assessed as inhibition of cell proliferation at 0.1 uM after 3 days by MTT assay. Type of data set: cell-based. As to conditions: human, HFF cells. The procedure, abridged: as §2
The test system of data set [6] is HFF. The data set can be described thus: Effect on mimosine-induced cell cycle arrest in HFF infected with HCMV assessed as accumulation at G0/1 phase treated for 1 day after incubation with mid-G1 inhibitor mimosine for 48 hrs by propidium iodide staining based flow cytometry. Type of data set: ADME. As to conditions: human, 24 h. The procedure, abridged: (§3)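 HFFs pretreated 48 h with mimosine or lovastatin, washed and released, then HCMV-infected and treated 24 h (1 day) with compound. Trypsinized, permeabilized at −20 °C for 12 h, stained with propidium iodide and analysed by flow cytometry.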
A general note: In flow cytometry, cells or beads pass a laser one at a time.

Data set [7] has as its system HFF. Description: Effect on lovastatin-induced cell cycle arrest in HFF infected with HCMV assessed as accumulation at G0/1 phase treated for 24 hrs after incubation with early G1 inhibitor lovastatin for 48 hrs by propidium iodide staining based flow cytometry. Type of data set: ADME. Conditions: human. The procedure, abridged: as §3
The subject of data set [8] is HFF. The data set can be described thus: Cell cycle arrest in HFF infected with HCMV assessed as accumulation at G0/1 phase after 24 hrs by propidium iodide staining based flow cytometry. Format: ADME. Conditions: human. The procedure, abridged:
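HFFs serum-starved for 48 h, released, infected with Towne HCMV and treated with compound for 24 h. Cells trypsinized, permeabilized at −20 °C for 12 h, stained with propidium iodide and analysed by flow cytometry. Controls: serum-containing medium and GCV.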

Data set [9] concerns Human betaherpesvirus 5. Description: Antiviral activity against Human cytomegalovirus Towne infected in HFF assessed as decrease in virus DNA yield at 50 nM measured 96 hrs post-infection by real-time PCR analysis. Format: functional, organism-based. Summed up: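 HFFs infected with HCMV Towne at MOI 1 pfu/cell and treated for 4 days. Supernatants collected and viral DNA yield quantified by real-time PCR. Triplicate determinations in three independent experiments, reported as mean ± SD.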

Data set [10] relates to Human betaherpesvirus 5. The data set can be described thus: Antiviral activity against Human cytomegalovirus TB40 infected in HFF assessed as inhibition of viral replication at 50 nM after 3 days by GFP-based fluorescence analysis. Type of data set: functional, organism-based. The procedure, abridged:
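Human foreskin fibroblasts (HFFs) infected with HCMV-TB40 (GFP-expressing) at MOI 1 pfu/cell, then treated with compound for 3 days. Read-out: GFP fluorescence, with a bright-field image for comparison.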

The test system of data set [11] is Human betaherpesvirus 5. Description: Antiviral activity against Human cytomegalovirus Towne infected in HFF assessed as inhibition of viral replication by measuring pp28 expression at 50 nM at 72 hrs post-infection by luciferase assay. Type of data set: functional, organism-based. The procedure, abridged: as §1
Data set [12] relates to Human betaherpesvirus 5. The data set can be described thus: Antiviral activity against Human cytomegalovirus Towne infected in HFF assessed as plaque reduction at 50 nM measured 8 days post-infection. Format: functional, organism-based. Summed up: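 Plaque reduction assay with HCMV Towne in HFFs, read at 8 days postinfection. Triplicate determinations in three independent experiments, mean ± SD.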

On to `C[C@]12CC[C@H](O[C@@H]3O[C@@H](CO)[C@H](O)[C@@H](O)[C@H]3O)C[C@H]1CC[C@@H]1[C@@H]2CC[C@]2(C)[C@@H](C3=CC(=O)OC3)CC[C@]12O`, for which the EC50 in data set [1] turned out to be 7.3 nM. The “Ratio CC50/EC50” value in data set [2] was 127. Further, the half-maximal cytotoxic concentration (CC50) at 72 h in [3] was determined as 1900 nM; in data set [4], 900 nM.
For `C[C@@H]1O[C@@H](O[C@H]2CC[C@@]3(C)[C@H](CC[C@@H]4[C@@H]3CC[C@]3(C)[C@@H](C5=CC(=O)OC5)CC[C@]43O)C2)CC[C@H]1O` [RAMNODIGIN], in data set [1], the EC50 is 3.8 nM. Besides, the inhibition at 72 h, 0.1 µM in data set [5] was determined as 50%. Further, the “Ratio CC50/EC50” value in [2] was found to be 174. For the same molecule, the values for the CC50 at 72 h in data set [3] and in data set [4] were 4000 nM and 700 nM, respectively.
Regarding `C[C@H]1O[C@H](O[C@H]2[C@H](O)[C@H](O)[C@@H](O[C@H]3CC[C@@]4(C)[C@H](CC[C@@H]5[C@@H]4CC[C@]4(C)[C@@H](C6=CC(=O)OC6)CC[C@]54O)C3)O[C@@H]2C)[C@@H](O)[C@@H](O)[C@@H]1O`, the EC50 in data set [1] came to 209 nM. The “Ratio CC50/EC50” value in data set [2] is reported as 32. For the same molecule, the 50% cytotoxic concentration (CC50) at 72 h is 10000 nM in data set [3] and 6700 nM in data set [4].
The matching figures for `C[C@H]1O[C@H](O[C@H]2CC[C@@]3(C)[C@H](CC[C@@H]4[C@@H]3CC[C@]3(C)[C@@H](C5=CC(=O)OC5)CC[C@]43O)C2)CC[C@@H]1O[C@@H]1CC[C@H](O[C@@H]2CC[C@H](O)[C@@H](C)O2)[C@@H](C)O1`: 2080 nM, 7, 19000 nM and 15000 nM.
The matching figures for `C[C@@H]1O[C@@H](O[C@@H]2CC[C@H](O[C@@H]3CC[C@H](O[C@H]4CC[C@@]5(C)[C@H](CC[C@@H]6[C@@H]5CC[C@]5(C)[C@@H](C7=CC(=O)OC7)CC[C@]65O)C4)O[C@H]3C)O[C@H]2C)CC[C@H]1O`: 113 nM, 21, 9000 nM and 2400 nM.
The matching figures for `C[C@@H]1O[C@@H](O[C@@H]2CC[C@H](O[C@H]3CC[C@@]4(C)[C@H](CC[C@@H]5[C@@H]4CC[C@]4(C)[C@@H](C6=CC(=O)OC6)CC[C@]54O)C3)O[C@H]2C)CC[C@H]1O`: 14.8 nM, 76, 7000 nM and 1100 nM.
Turning to `C[C@@H]1O[C@@H](O[C@@H]2[C@@H](O)[C@@H](O)[C@H](O[C@H]3CC[C@@]4(C)[C@H](CC[C@@H]5[C@@H]4CC[C@]4(C)[C@@H](C6=CC(=O)OC6)CC[C@]54O)C3)O[C@H]2C)[C@H](O)[C@H](O)[C@H]1O`, in data set [1], the EC50 came out at 36.7 nM. The “Ratio CC50/EC50” value in [2] was determined as 41. Further, the CC50 at 72 h in [3] was determined as 6000 nM; in data set [4], 1500 nM.
With `C[C@@H]1O[C@@H](O[C@H]2C[C@@H](O)[C@]3(CO)[C@H]4[C@H](O)C[C@]5(C)[C@@H](C6=CC(=O)OC6)CC[C@]5(O)[C@@H]4CC[C@]3(O)C2)[C@H](O)[C@H](O)[C@H]1O` [OUABAIN], the Activity entry in [6] was “Not Active”; in data set [7], “Not Active”; in data set [8], “Active”.
On to `C[C@@H]1O[C@@H](O[C@H]2CC[C@@]3(C)[C@H](CC[C@@H]4[C@@H]3CC[C@]3(C)[C@@H](C5=CC(=O)OC5)CC[C@]43O)C2)[C@H](O)[C@H](O)[C@H]1O`, for which the EC50 in [1] is 4.8 nM. Besides, the “Ratio CC50/EC50” value in data set [2] is 139. The figures for the CC50 at 72 h in [3] and in [4] were 2000 nM and 700 nM, respectively.
`C[C@H]1O[C@@H](O[C@H]2[C@@H](O)C[C@H](O[C@H]3[C@@H](O)C[C@H](O[C@H]4CC[C@@]5(C)[C@H](CC[C@@H]6[C@@H]5CC[C@]5(C)[C@@H](C7=CC(=O)OC7)CC[C@]65O)C4)O[C@@H]3C)O[C@@H]2C)C[C@H](O)[C@@H]1O` [DIGITOXIN]: the inhibition result in data set [9], in data set [10], in data set [11] and in [12] was “Active” throughout. Also, in data set [1], the EC50 came out at 23.3 nM. For the same molecule, the Activity result is “Not Active” in [6], “Not Active” in [7] and “Active” in data set [8]. For the same molecule, the inhibition at 72 h, 0.1 µM in [5] was found to be 50%. Further, the “Ratio CC50/EC50” value in data set [2] is 120. In addition, the results for the CC50 at 72 h in [3] and in data set [4] were 6000 nM and 2800 nM, respectively.
On to `C[C@@H]1O[C@@H](O[C@@H]2[C@@H](O)[C@@H](O)[C@H](O[C@@H]3[C@@H](O)[C@@H](O)[C@H](O[C@H]4CC[C@@]5(C)[C@H](CC[C@@H]6[C@@H]5CC[C@]5(C)[C@@H](C7=CC(=O)OC7)CC[C@]65O)C4)O[C@H]3C)O[C@H]2C)[C@H](O)[C@H](O)[C@H]1O`, for which the EC50 in [1] came out at 232 nM. Also, the “Ratio CC50/EC50” value in [2] worked out at 30. In addition, the CC50 at 72 h in [3] worked out at 11000 nM; in data set [4] it was 7000 nM.
The matching figures for `C[C@H]1O[C@H](O[C@H]2[C@H](O)[C@H](O)[C@@H](O[C@H]3[C@H](O)[C@H](O)[C@@H](O[C@H]4CC[C@@]5(C)[C@H](CC[C@@H]6[C@@H]5CC[C@]5(C)[C@@H](C7=CC(=O)OC7)CC[C@]65O)C4)O[C@@H]3C)O[C@@H]2C)[C@@H](O)[C@@H](O)[C@@H]1O`: 320 nM, 31, 16000 nM and 10000 nM.
For `C[C@H]1O[C@H](O[C@H]2CC[C@@]3(C)[C@H](CC[C@@H]4[C@@H]3CC[C@]3(C)[C@@H](C5=CC(=O)OC5)CC[C@]43O)C2)CC[C@@H]1O`, in that order: 37.5 nM, 29, 4000 nM and 1100 nM.
On to `C[C@H]1O[C@H](O[C@H]2CC[C@@]3(C)[C@H](CC[C@@H]4[C@@H]3CC[C@]3(C)[C@@H](C5=CC(=O)OC5)CC[C@]43O)C2)CC[C@@H]1O[C@@H]1CC[C@H](O)[C@@H](C)O1`, for which the EC50 in [1] was 790 nM. Also, the “Ratio CC50/EC50” value in data set [2] was 15. Moreover, the CC50 at 72 h was 1000 nM in data set [3] and 12100 nM in data set [4].
For `C[C@H]1O[C@H](O[C@H]2CC[C@@]3(C)[C@H](CC[C@@H]4[C@@H]3CC[C@]3(C)[C@@H](C5=CC(=O)OC5)CC[C@]43O)C2)[C@@H](O)[C@@H](O)[C@@H]1O`, in that order: 26.6 nM, 86, 3700 nM and 2300 nM.

What is called EC50 is the concentration needed to bring the measured effect to its halfway point. For orientation: CC50 means the concentration at which the toxic effect on the cells reaches its halfway point. By inhibition is commonly meant the drop in the measured response relative to a control, in per cent.
